Assay outcomes as filed in PubChem.
Compounds with a hit are over-represented: about 2.1% of the library has one in this group of screens.
M1 ag: human M1 muscarinic receptor agonists, primary screen, Fluo-8 calcium fluorescence, CHO-K1 cells, HTS; Muscarinic acetylcholine receptor M1 (Homo sapiens), P11229; CHO-K1 hM1, agonist mode; 0% DMSO, 100% acetylcholine EC100; activation, % at 3 µM; 360,000 tested, 0.33% active; AID 588814, 2011;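 active means activation above the run's mean compound activation plus 3 SD, cut at about 16% in these data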;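 further: peak over basal fluorescence ratio within a 140 s kinetic read after compound addition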
M5 ag: human M5 muscarinic receptor agonists, primary screen, CHO-K1 cells, Fluo-8 calcium fluorescence. CHO-K1 hM5 cells; 0% DMSO wells, 100% maximal acetylcholine response. activation, % at 3 µM. 360,000 tested, 0.19% active. AID 624037, 2012;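 active means activation above the run's mean over test compounds plus 3 SD, cut at about 23% in these data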;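 further: signal is peak over basal fluorescence ratio across the kinetic read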
Target sequence (P08912 whole entry, looked up): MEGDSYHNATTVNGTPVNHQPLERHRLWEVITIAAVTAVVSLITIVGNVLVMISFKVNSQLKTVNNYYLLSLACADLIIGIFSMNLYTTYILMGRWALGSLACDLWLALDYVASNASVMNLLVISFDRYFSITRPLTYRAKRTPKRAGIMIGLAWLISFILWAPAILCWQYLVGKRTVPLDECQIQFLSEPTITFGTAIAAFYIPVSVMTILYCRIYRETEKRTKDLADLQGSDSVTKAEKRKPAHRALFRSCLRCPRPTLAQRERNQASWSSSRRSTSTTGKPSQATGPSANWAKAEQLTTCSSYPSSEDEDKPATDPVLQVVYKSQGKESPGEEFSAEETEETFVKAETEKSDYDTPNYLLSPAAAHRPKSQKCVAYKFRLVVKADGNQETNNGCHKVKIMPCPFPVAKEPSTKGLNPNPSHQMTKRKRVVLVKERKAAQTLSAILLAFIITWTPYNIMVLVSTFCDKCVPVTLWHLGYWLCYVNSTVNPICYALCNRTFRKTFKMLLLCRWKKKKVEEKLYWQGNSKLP
M5 antag: human M5 muscarinic receptor antagonists, primary screen, CHO cells, Fluo-8 calcium fluorescence | Muscarinic acetylcholine receptor M5 (Homo sapiens), P08912 | CHO-hM5 cells, ACh EC80 | inhibition, % at 3 µM | 360,000 tested, 0.59% active | AID 624040, 2012;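 active means inhibition above a per-plate cutoff, the mean of that plate's test compounds plus 3 SD, cut at about 27% in these data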;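 further: 0% = acetylcholine EC80 with DMSO and 100% = DMSO without agonist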
CHRM1 antagonist: human M1 muscarinic receptor antagonists, primary screen, CHO-K1 cells, Fluo-8 calcium fluorescence, 1536-well; Muscarinic acetylcholine receptor M1 (Homo sapiens), P11229; inhibition, % at 3 µM; CHO-K1 hM1, ACh EC80 antagonist; 360,000 tested, 1.3% active; AID 588852, 2011;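 active means percent inhibition above its own plate's cutoff, namely the mean of that plate's compound wells plus 3 SD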;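 further: peak over basal fluorescence ratio during 140 s after agonist addition; 0% = ACh EC80 plus DMSO and 100% = DMSO alone without agonist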
M5 PAM: human M5 muscarinic receptor positive allosteric modulators, primary screen, CHO-K1 cells, Fluo-8 calcium fluorescence; Muscarinic acetylcholine receptor M5 (Homo sapiens), P08912; CHO-K1 hM5, ACh EC20 PAM; 0% = ACh EC20, 100% = ACh EC100; activation, % at 3 µM; 360,000 tested, 0.3% active;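 active means activation above the run cutoff, the mean activation of all test compounds plus 3 SD, cut at about 18% in these data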
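Assay system: CHO-K1 hM5 cells / Incubation: Fluo-8 loading 80 min at 37 °C plus 30 min room temperature / Technique: Fluo-8 calcium dye fluorescence, kinetic read / Repeats: single replicate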
M1 PAM: human M1 muscarinic receptor positive allosteric modulators, primary screen, CHO-K1 cells, Fluo-8 calcium fluorescence, 1536-well; Muscarinic acetylcholine receptor M1 (Homo sapiens), P11229; CHO-K1 hM1, ACh EC20; 0% = ACh EC20, 100% = maximal ACh; activation, % at 3 µM; 360,000 tested, 0.088% active; AID 588819, 2011; in the data active means activation above about 19%, passing the limit was not always enough
Active calls of the source: *; · = no result shown.

SMILES	M1 ag	M5 ag	M5 antag	CHRM1 antagonist	M5 PAM	M1 PAM
COc1ccc(C2(C)NC(=O)N(CC(=O)N3CCc4ccccc43)C2=O)cc1OC (configuration not stated)	-3	1	-5	1	14	2
CCOC(=O)CC1Sc2ccccc2NC1=S (configuration not stated)	0	-1	-2	-1	-1	4
CCN(CC)CCCOC(=O)C(c1ccccc1)c1ccccc1	-14	-6	98*	101*	-24	-34
Cc1nn(C)c(C)c1CN(C)S(=O)(=O)c1ccc2ccccc2c1	7	4	20	24*	-13	-12
Cc1n[nH]c(C)c1N1C(=O)c2cccc3c(N4CCCCCC4)ccc(c23)C1=O	93*	76*	54*	63*	-21	-20
COc1ccc(C2CC(=O)c3cnn(-c4nc(C)cc(C)n4)c3C2)cc1OC (configuration not stated)	-4	7	20	-8	44*	5
CCNc1nc(NC#N)nc(SCC(=O)OCC)n1	-1	-3	1	-4	-4	5
Cc1ccc(C)c(NC(=S)/C(=C(\[O-])c2ccc(Cl)s2)[n+]2ccccc2)c1	-6	-11	6	23*	0	-11
COC(=O)CCCCCN1C(=O)NC(C2CC2)C(C(=O)OCc2ccccc2)=C1C (configuration not stated)	-1	4	29*	18	-31	-13
CCc1ccc(Nc2n[n+](-c3ccccc3)c(-c3cc(OC)c(OC)cc3Br)s2)cc1	-8	-7	10	4	0	-6
COc1ccc(OC)c(NS(=O)(=O)c2cccc3cccnc23)c1	-4	-2	2	-13	-1	8
N#C/C(=C(/O)CN1CCCC1)c1nc(-c2ccccc2)cs1	-4	-4	0	-6	10	7
CCOC(=O)C1CCCN(Cc2nc(N)nc(Nc3ccccc3OC)n2)C1 (configuration not stated)	20*	3	-1	-9	-3	15
NC(=O)c1nsc(C(=O)N(c2ccccc2F)C(C(=O)NCc2ccc(F)cc2)c2ccc(O)cc2)c1N (configuration not stated)	-1	3	13	37*	-8	-20
CN(C)CCCOC(=O)C1c2ccccc2Oc2ccccc21	-6	-11	97*	97*	-26	-25
Cc1ccccc1C(=O)NNC(=O)CCC(=O)Nc1cccc(Cl)c1C	-5	-1	-7	-5	19*	2
CC(C)COC(=O)NCCOC(=O)Nc1cccc(Cl)c1	4	0	25	25*	-19	-16
CC1CCC(C(C)C)C(OC(=O)CSc2nc(N)cc(=O)[nH]2)C1 (configuration not stated)	0	7	4	2	-2	2
COc1ccccc1-n1cnnc1SCC(=O)Nc1ccccc1	-4	-1	0	2	6	-2
CCN(CCNc1ccc(Cl)cc1[N+](=O)[O-])C(=O)c1cc([N+](=O)[O-])c(N(C)C)cc1OC	-4	-2	21	3	-9	-4
O=C(NCCCN1CCCC1=O)c1cccc(NS(=O)(=O)c2ccc(Br)cc2)c1	-4	-2	5	-13	9	6
Cc1ccc(/C=C/C(=O)O)cc1S(=O)(=O)NCCO	1	-1	12	-15	0	12
COC(=O)CSc1nc(-c2cccs2)ccc1C#N	-8	-4	3	47*	-8	-18
COc1ccc(C(NC(C)=O)c2nccc3cc(OC)c(OC)cc23)cc1OC (configuration not stated)	0	1	8	-21	9	13
COc1ccc(OC)c(C=C2CCc3ccccc3C2=O)c1	-11	-1	12	0	-7	4
SMILES	M1 ag	M5 ag	M5 antag	CHRM1 antagonist	M5 PAM	M1 PAM
COc1ccc(C(C(=O)NC2CCCCC2)N(CC2CCCO2)C(=O)C2COc3ccccc3O2)cc1OC (configuration not stated)	-1	-3	-16	-9	33*	5
CC(C)NC(=O)c1ccccc1NC(=O)CCS(=O)(=O)Cc1ccccc1	-3	4	-6	3	1	-6
CN(C)c1ccc(/C=C/C(=O)c2ccc3c(c2)OCO3)cc1	53*	76*	26	41*	-37	-13
CC1CCN(c2nc(N3CCCCC3)nc(N3CCCCC3)n2)CC1	-3	4	9	4	-4	3
O=C(Cn1c(CO)nc2ccccc21)NCc1ccc2c(c1)OCO2	-3	-4	3	-13	-2	2
CCOc1cc(/C=C2\SC(=S)N(C(C(=O)O)c3ccccc3)C2=O)ccc1O (configuration not stated)	19*	61*	14	9	-24	-1
CC(=O)N1c2ccc(S(=O)(=O)NCC3CCC(C(=O)NC4CCCCC4)CC3)cc2CC1C (configuration not stated)	-3	-3	4	-11	0	1
Cc1cc(NC(=O)CS(=O)(=O)c2cn(Cc3cccc(Br)c3)c3ccccc23)no1	30*	0	8	-5	-3	14
CC(=O)Nc1ccc(NC(=O)CSc2nnc(-c3ccc4c(c3)OCO4)o2)cc1	1	-3	-9	-6	4	3
O=S(=O)(c1ccc(NC(=S)Nc2ccccc2)cc1)N1CCOCC1	-9	-3	-1	-8	24*	9
O=C(NCc1ccccc1)c1ccc(CN2CCC(Cc3ccccc3)CC2)cc1	4	-6	23	25	-16	-17
COc1ccc(NC(=O)Nc2cccc(OC)c2)cc1	-4	2	2	20	-3	-3
CC(=O)NC(CCc1ccc(Cl)c(Cl)c1)c1cccc(O)c(=O)c1 (configuration not stated)	-2	0	2	-21	-1	11
CCCCOC(=O)/C(=C/c1cn(C)c2ccccc12)NC(=O)c1ccc(OC)cc1	-5	-2	-3	-8	-8	7
COc1cccc(CNc2nc(NCC3CC3)nc3ccsc23)c1	-1	4	31*	16	-16	-11
CCC(C)(C)NC(=O)C(c1ccccn1)N(C(=O)c1csnn1)C1CCCCC1 (configuration not stated)	-1	0	-6	5	23*	1
CN(C)CCNc1ccc(Cl)cc1[N+](=O)[O-]	-8	-10	30*	35*	-19	-25
